In the library only some 4% were active in any assay of this set; here they are far more common.
FN deposition inh: fibronectin deposition inhibition; AH1F fibroblasts, Alexa488-fibronectin deposition fluorescence, overnight; AID 743247; actives 0.086% (n = 350,000); inhibition, % at 12.6 µM;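 active = mean inhibition across replicates of 30% or more, regardless of how many single replicates reach that level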;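 note: positive control wells lacked labelled fibronectin entirely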
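Measured by – fluorescence 485/525 nm · System – AH1F fibroblast monolayer, labelled fibronectin deposition · Amount – 10000 cells per well · Buffer or medium – serum-reduced DMEM (2% serum) · Doses – single dose, pinned · Also added – fluorescent fibronectin at 24 nM final · Schedule – 1 h cell attachment, overnight exposure to compound and label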
SIRT5 inh: sirtuin-5 (human) deacylase inhibition. Purified SirT5, succinyl-peptide AMC, trypsin-coupled fluorescence. actives 1.1% (n = 330,000). Q9NXA8. inhibition, % at 15 µM. AID 652115; in the data active = inhibition above about 15%
Statin myotox sup: suppression of simvastatin myotoxicity | C2C12 myotubes + simvastatin, ATP luminescence, 48 h; scaled: DMSO 0, geranylgeraniol control 100 | rescue of ATP level, % at 7.49 µM | actives 0.78% (n = 330,000) | AID 602340;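 active = mean ATP rescue above about 67%, or every replicate alone reaching that limit, limit read from the data, passing the limit was not always enough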;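 note: myotubes were challenged with 10 µM simvastatin during compound exposure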
rRNA inh HTS: inhibits bacterial ribosomal RNA function over humanized ribosomes | actives 1.6% (n = 350,000) | E. coli WT GFP vs humanized-ribosome RFP mutants, fluorescence, 24 h; hits give low values; DMSO median 0, no signal -100 | GFP signal change (wild-type ribosome), % (no concentration beside the values);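 active = significant combined selectivity score with lowered wild-type GFP, culture density cut under 30%, mutant RFP and density less affected; inactive = any of these conditions unmet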
FGF22 binding: binders of recombinant human FGF22 by thermal shift | SYPRO orange fluorescence; percent of sucrose octasulfate shift, DMSO zero | Q9HCT0 | activity (Tm shift, normalised), % at 9.99 µM | actives 1.5% (n = 340,000);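 active = mean Tm shift, scaled 0 neutral to 100 positive control, at about 1.3% or above, every replicate too, limit read from the data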
E-selectin induc: E-selectin induction on HUVECs. P16581. activation, % at 7.58 µM. HUVEC E-selectin immunofluorescence imaging; normalized: neutral wells 0, TNF-alpha wells 100. actives 0.37% (n = 260,000);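 active = mean E-selectin-positive cell signal at least 10% of the positive control, reached in at least 60% of replicates, without over 20% cell loss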
Target sequence (P16581 whole entry, looked up): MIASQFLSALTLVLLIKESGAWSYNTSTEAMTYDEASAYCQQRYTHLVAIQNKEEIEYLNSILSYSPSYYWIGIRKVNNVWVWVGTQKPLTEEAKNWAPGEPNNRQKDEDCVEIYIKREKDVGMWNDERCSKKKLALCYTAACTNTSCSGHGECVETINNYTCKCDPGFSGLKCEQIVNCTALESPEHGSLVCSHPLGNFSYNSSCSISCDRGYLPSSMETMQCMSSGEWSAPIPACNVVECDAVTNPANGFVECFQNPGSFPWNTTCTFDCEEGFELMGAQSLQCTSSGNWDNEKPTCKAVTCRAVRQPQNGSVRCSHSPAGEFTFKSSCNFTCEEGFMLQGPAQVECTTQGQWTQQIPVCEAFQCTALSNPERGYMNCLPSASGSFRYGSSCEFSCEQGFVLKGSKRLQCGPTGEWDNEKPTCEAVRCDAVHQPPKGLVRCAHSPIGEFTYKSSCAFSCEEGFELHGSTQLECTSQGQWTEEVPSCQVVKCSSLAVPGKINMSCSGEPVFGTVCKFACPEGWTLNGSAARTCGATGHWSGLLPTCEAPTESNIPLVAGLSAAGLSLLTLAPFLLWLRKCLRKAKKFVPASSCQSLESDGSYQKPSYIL
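Test system – human umbilical vein endothelial cells (HUVEC), E-selectin induction · Input – 3,000 HUVEC seeded per well · Buffer or medium – EGM-2, gelatin · Compound dosing – single-point compound dose · Detection – immunofluorescence imaging · Measure – percent E-selectin-positive cells · Controls – TNF-alpha high, DMSO low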
* marks the source's active call; other numbers are inactive results; ? = inconclusive; · = no result shown.

SMILES	FN deposition inh	SIRT5 inh	Statin myotox sup	rRNA inh HTS	FGF22 binding	E-selectin induc
COc1ccc(N2C(=O)CC(N(CCc3ccccc3)C(=O)/C=C/C(=O)O)C2=O)cc1 (centres undefined)	-9.8	-6.0	·	17.6	0.0	0.0
Cc1nc(N)sc1-c1csc(Nc2cccc(C(=O)O)c2)n1	7.3	27.4*	-8.9	11.7	0.0	-0.1
O=C(CSc1ncnc2sccc12)Nc1ccccc1F	·	-4.3	·	1.1	0.0	·
O=C(NC1CCCC1)[C@H]1[C@H](CO)[C@H]2Cn3c(ccc(-c4ccncc4)c3=O)[C@H]2N1CCc1ccccc1	·	19.1*	-18.2	-4.9	0.1	-0.3
O=C(Cc1ccncc1)NCC[C@H]1CC[C@H](NC(=O)Nc2ccc(F)cc2)[C@@H](CO)O1	·	0.8	1.8	2.9	-0.6	0.7
CCCC#Cc1ccc2c(c1)O[C@H](CN(C)C(=O)c1ccccc1F)[C@H](C)CN([C@@H](C)CO)S2(=O)=O	-3.9	18.8*	-12.6	1.1	-0.9	0.1
c1ccc(C2=Nc3ccccc3OC2)cc1	2.0	·	88.7*	·	·	·
COC(CNC(=O)c1ccc2c(=O)n(Cc3ccc4c(c3)OCO4)c(=S)[nH]c2c1)OC	2.8	16.0*	13.3	5.4	0.1	?
C[C@@H]1CCCCO[C@@H](CN(C)C(=O)CCCN(C)C)[C@@H](C)CN([C@@H](C)CO)C(=O)c2cc(NS(=O)(=O)c3ccc(F)cc3)ccc2O1	-2.5	-6.9	·	-0.5	0.1	0.0
N=C1/C(=C\c2coc3ccccc3c2=O)C(=O)N=C2SC(c3ccncc3)=NN12	7.0	-5.2	·	-15.2*	0.2	0.7
O=C(NCCCNC(=O)c1cnccn1)c1ccc(Cl)cc1	1.5	0.8	-8.0	4.5	-0.3	-0.1
C[C@@H]1CCCCO[C@@H](CN(C)C(=O)CCC(F)(F)F)[C@@H](C)CN([C@@H](C)CO)C(=O)c2cc(NC(=O)c3ccccc3)ccc2O1	-3.5	7.1	·	0.5	-0.5	0.2
CCOc1ccccc1Nc1nc(N)nc(Cl)c1CC	-9.2	0.1	106.6*	-0.2	0.1	0.1
O=C(Nc1ccc(F)cc1)N1[C@@H]2CNc3ccccc3[C@@H]2[C@@H]1CO	3.2	-0.8	8.1	-8.1	0.3	0.0
CCN1[C@H](C(=O)OC)[C@@H](CO)[C@@H]2Cn3c(ccc(C4=CCCCC4)c3=O)[C@@H]21	·	-0.9	-10.4	-0.2	0.1	0.0
COc1ccc(S(=O)(=O)N(C)C[C@@H]2OCCCC[C@@H](C)Oc3ccc(NC(=O)Nc4ccc(C(F)(F)F)cc4)cc3C(=O)N([C@@H](C)CO)C[C@@H]2C)cc1	-11.7	27.5*	-73.0	-1.0	0.5	0.2
COc1ccc(NC(=O)c2ccc(-c3csc(C)n3)cc2)cc1	-6.4	4.5	-5.3	11.5	-0.3	·
NC(=O)C1CCN(C(=O)CN(c2ccc3c(c2)OCCO3)S(=O)(=O)c2ccccc2)CC1	-1.9	-2.5	·	6.8	-0.2	1.4
CN1[C@H](C(=O)NC2CCCCC2)[C@@H](CO)[C@@H]2Cn3c(ccc(-c4cccc(F)c4)c3=O)[C@@H]21	·	16.5*	-29.2	5.7	·	0.0
O=C(COc1ccc2ccccc2c1)NNC(=O)c1cnccn1	9.0	·	·	·	·	-2.5
C[C@@H]1CN([C@@H](C)CO)C(=O)c2cc(-c3ccc(F)cc3)cnc2O[C@@H]1CN(C)CC1CCCCC1	·	0.0	-2.7	·	-0.3	·
O=C(N[C@@H]1C=C[C@H](CC(=O)N2CCc3ccccc3C2)O[C@H]1CO)C1CCC1	13.8	-0.8	-1.5	-3.2	-0.1	-0.2
COc1ccc2c3c([nH]c2c1)[C@H](CO)N(C(=O)CC1CC1)CC31CCN(Cc2cccnc2)CC1	·	-8.3	·	-2.2	0.0	-0.3
O=C(CSc1ncnc2sccc12)Nc1ccccc1	-1.6	-4.4	·	0.0	43.3*	4.3
CCCN(C)C[C@H]1OCCCC[C@@H](C)Oc2ccc(NS(=O)(=O)c3ccc(OC)cc3)cc2C(=O)N([C@@H](C)CO)C[C@H]1C	·	·	-14.1	0.3	·	-0.1
SMILES	FN deposition inh	SIRT5 inh	Statin myotox sup	rRNA inh HTS	FGF22 binding	E-selectin induc
O=c1oc(-c2cc3ccccc3o2)nc2sc3c(c12)CCCC3	·	-4.2	-66.2	-22.8*	0.2	·
CCCNC(=O)C[C@H]1CC[C@H]2[C@@H](COC[C@@H](O)CN2C(=O)c2cc(Cl)cc(Cl)c2)O1	1.6	-0.6	-7.2	2.8	0.1	0.0
CN(C)CCC(=O)C(Cc1ccccc1)c1ccccc1 (centres undefined)	7.0	-2.7	3.1	5.0	-0.1	-0.2
COc1cccc(NC(=O)N[C@H]2C=C[C@H](CC(=O)Nc3ccc(-c4ccccc4)cc3)O[C@@H]2CO)c1	-0.2	·	-91.1	-5.4	-0.2	-0.2
O=C(Nc1cc(C(F)(F)F)ccc1N1CCOCC1)c1ccncc1	5.3	-2.8	-0.9	3.8	0.4	4.4
O=C(O)c1sccc1Oc1ccc(NS(=O)(=O)c2ccc(Cl)cc2)cc1	0.3	-1.4	·	-20.6	0.3	·
CC(=O)c1ccc(NC(=O)C2=CC(c3cccs3)=NS(=O)(=O)N2C)cc1	-7.0	5.6	1.7	-21.1*	-0.2	·
COc1cc(C2C3=C(CC(C)(C)CC3=O)NC3=C2C(=O)c2ccccc23)ccc1O (centres undefined)	7.0	0.4	6.4	-31.2*	-0.4	-0.2
Cc1cc(-c2ccc(C)c(S(=O)(=O)NCC3CCN(Cc4cccc(F)c4)CC3)c2)on1	4.7	1.0	-15.0	-20.7	-0.3	·
S=c1[nH]cnc2scc(-c3ccc(Cl)cc3)c12	-14.8	-4.5	·	-51.2*	-0.1	-0.2
C[C@H](CO)N1C[C@H](C)[C@@H](CN(C)C(=O)Nc2ccc3c(c2)OCO3)Oc2cc(C3=CCCC3)ccc2S1(=O)=O	11.6	19.9*	-100.4	5.1	-0.6	-0.3
CC(NC(=O)COc1ccccc1)C(c1ccccc1)N1CCN(C)CC1 (centres undefined)	·	·	90.3*	·	·	·
CCOC(=O)N1CCN(C(=O)C2CCN(S(=O)(=O)c3cc(OC)ccc3OC)CC2)CC1	-4.0	8.5	·	-5.0	43.0*	-0.8
CN(C)CCn1c2ccccc2c2nc3ccc([N+](=O)[O-])cc3cc21	-17.3	-2.3	·	-32.0*	0.1	-9.2
COc1ccccc1NC(=O)N[C@@H]1CC[C@@H](CCNS(=O)(=O)c2ccc(F)cc2)O[C@@H]1CO	·	0.7	-7.1	-1.0	-0.1	-2.7
CCCN(C)C[C@@H]1Oc2cc(C3=CCCC3)ccc2S(=O)(=O)N([C@@H](C)CO)C[C@H]1C	·	·	-31.0	3.1	·	0.0
CC(C)N(C[C@H]1[C@H](c2ccccc2)[C@H](CO)N1S(C)(=O)=O)C(=O)CN(C)C	-5.8	-1.2	-8.4	-0.5	-0.3	-0.1
COc1ccc(S(=O)(=O)/N=C2/NC(=O)/C(=C/c3ccco3)S2)cc1	6.3	16.1*	·	-6.2	1.4*	·
O=C(NCC(c1ccco1)N1CCN(c2ccccc2F)CC1)C(=O)NC1CCCCC1 (centres undefined)	4.2	1.8	-42.7	1.5	0.1	0.1
COc1ccc([C@@H]2[C@@H](C)N(c3ccccc3)c3ccccc3C(=O)N2Cc2ccccc2)cc1	-14.0	·	-2.4	-1.8	43.5*	-0.2
CC(C)CC#Cc1ccc2c(c1)O[C@H](CN(C)C(=O)c1ccccc1)[C@H](C)CN([C@@H](C)CO)S2(=O)=O	·	5.7	1.3	-2.3	-0.4	84.9*
COC(=O)c1ccc(CSc2n[nH]c(=S)s2)o1	·	·	0.2	·	·	·

Bioassay records from PubChem BioAssay.
